From PubChem
This is a sample that favours compounds with a hit; in the whole collection about 1.9% have one here.
STEP inh = STEP phosphatase inhibitors, primary screen, biochemical, fluorescence intensity, uHTS; Tyrosine-protein phosphatase non-receptor type 5 (Homo sapiens), P54829; recombinant STEP, OMFP fluorogenic substrate; inhibition, % at 20 µM; 0.25% of 360,000 active;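 active = inhibition at 20 µM, scaled per plate between control wells, above about 37%, limit read from the data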
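Test system: STEP tyrosine phosphatase / Reagent: OMFP at 25 µM / Doses: 20 µM, 1% DMSO / Read-out: percent inhibition scaled to no-enzyme and uninhibited-enzyme controls, plate-pattern corrected / Detection: FITC-channel fluorescence of OMFP product / Medium: Bis-Tris buffer pH 6.0, 2.5 mM DTT, 0.005% Tween 20 / Schedule: 20 min at room temperature, dark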
Scp1 inh = Scp-1 phosphatase inhibitors, primary screen, biochemical, colorimetric, uHTS. Carboxy-terminal domain RNA polymerase II polypeptide A small phosphatase 1 (Homo …. Recombinant Scp1, phosphopeptide, malachite green phosphate absorbance. inhibition, % at 20 µM. 0.88% of 340,000 active;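 active = inhibition above about 50% at 20 µM, limit read from the data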
Target sequence (Q9GZU7 76-261 limits assumed): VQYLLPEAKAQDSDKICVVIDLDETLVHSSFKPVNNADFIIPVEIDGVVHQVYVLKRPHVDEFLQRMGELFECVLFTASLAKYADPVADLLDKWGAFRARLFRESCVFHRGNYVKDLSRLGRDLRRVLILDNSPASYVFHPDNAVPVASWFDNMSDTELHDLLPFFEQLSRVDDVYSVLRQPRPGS
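System: SCP-1 catalytic domain; Reagent: Phospho 17-mer peptide substrate; Doses: one concentration, 20 µM, with 1.0% DMSO; Incubation: 45 min room-temperature reaction, 5 min colour, 30 min stabiliser; Signal: Phosphate-binding colour reagent, absorbance read at 630 nm.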
DNMT1 inh = human DNMT1 methyltransferase inhibitors, primary screen, biochemical, molecular beacon, fluorescence, HinP1I cleavage, uHTS. DNA (cytosine-5)-methyltransferase 1 (Homo sapiens), P26358. inhibition (reported as % activation of signal), % at 10 µM. 0.83% of 360,000 active. AID 588458, 2011; in the data active = inhibition above about 50%
SUMO1 PPI mod = modulators of SUMO1 protein-protein interactions, primary screen, biochemical, uHTS. Small ubiquitin-related modifier 1 (Homo sapiens), P63165. SUMO1 binding to a labelled peptide, TR-FRET, 1 h. inhibition, % at 20 µM. 0.33% of 360,000 active; in the data active = inhibition above about 37%
Target sequence (P63165 whole entry, looked up): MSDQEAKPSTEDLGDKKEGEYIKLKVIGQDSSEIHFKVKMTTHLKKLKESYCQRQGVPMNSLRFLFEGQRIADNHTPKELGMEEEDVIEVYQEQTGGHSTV
UBC9 SUMO inh = inhibitors of in vitro SUMOylation cascade, primary screen, biochemical, HTRF, uHTS. HTRF SUMOylation assay, SAE1/SAE2 + UBC9. AID 2006, 2009. 0.36% of 290,000 active. SUMO-conjugating enzyme UBC9 (Homo sapiens), P63279. inhibition, % at 35 µM; in the data active = inhibition above about 50%, passing the limit was not always enough
Target sequence (P63279 whole entry, looked up): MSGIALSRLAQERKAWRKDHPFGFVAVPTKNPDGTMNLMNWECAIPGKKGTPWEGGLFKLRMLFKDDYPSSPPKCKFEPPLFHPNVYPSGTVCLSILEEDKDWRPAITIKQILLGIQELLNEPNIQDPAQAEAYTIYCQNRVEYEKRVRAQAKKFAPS
LMPTP block = LMPTP phosphatase inhibitors, primary screen, biochemical, fluorescence intensity, uHTS | recombinant LMPTP-A, OMFP fluorogenic substrate | 0.22% of 360,000 active | inhibition, % at 20 µM | Low molecular weight phosphotyrosine protein phosphatase (Homo sapiens), P24666;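 active = compounds that cut the enzyme signal by at least half of the control window in the single-dose screen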
Target sequence (P24666 whole entry, looked up): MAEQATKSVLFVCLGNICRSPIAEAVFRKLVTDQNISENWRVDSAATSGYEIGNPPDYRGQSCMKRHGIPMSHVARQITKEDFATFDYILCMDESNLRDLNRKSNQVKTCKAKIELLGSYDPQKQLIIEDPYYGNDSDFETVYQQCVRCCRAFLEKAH
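Test system: LMPTP-A, protein tyrosine phosphatase of low molecular weight; Input: 0.625 nM enzyme; Incubation: 50 min dark incubation at room temperature; Signal: endpoint fluorescence intensity from OMFP dephosphorylation; Read-out basis: % inhibition versus control wells.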
Scp1 confirm = Scp-1 phosphatase inhibitors, retest, confirmation, biochemical, colorimetric, single concentration; 61% of 2,500 active; recombinant SCP-1 catalytic domain, phosphate release, malachite green absorbance; shares compounds with Scp1 inh; inhibition, % at 20 µM
MG interference = colorimetric readout interference by compounds, confirmation, artefact control for Scp-1 inhibitor project, biochemical, single concentration; Colorimetric interference counterscreen, malachite green absorbance 630 nm; shares compounds with Scp1 inh; 2,500 tested, under 10 active; apparent inhibition (interference), % at 20 µM;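 note: compounds added after enzyme reaction finished so only phosphate colour detection is probed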
Scp1 DSF = Scp-1 binding by thermal shift, confirmation, orthogonal assay for Scp-1 inhibitor project, biophysical, differential scanning fluorimetry; thermal shift relative to vanadate control, % at 40 µM; 25% of 1,500 active; Recombinant SCP1, Sypro Orange thermal shift Tm; shares compounds with Scp1 inh;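 active = substances whose mean melting-temperature shift, as a percentage of the reference inhibitor's shift, reaches about 5.3%, limit read from the data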
DNMT1 interf DR = spectral interference with molecular beacon fluorescence, dose response, artefact control for DNMT1 inhibitor project, biochemical, fluorescent molecular beacon; shares compounds with DNMT1 inh; spectral interference counter-screen; IC50, µM; 200 tested, under 10 active; call rule not given here
DNMT1 inh conf = DNMT1 methyltransferase inhibitor retest, confirmation, biochemical, molecular beacon, fluorescence, single concentration. DNMT1 molecular beacon HinP1I cleavage. shares compounds with DNMT1 inh. inhibition, % at 10 µM. AID 602385, 2012. 8% of 2,300 active;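 active = average inhibition of at least 30% in the single-concentration confirmation test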
DNMT1 interf = shows spectral interference in the DNMT1 beacon assay. shares compounds with DNMT1 inh. DNMT1 molecular beacon spectral interference counterscreen, fluorescence 485/520. activation (fluorescence interference), % at 10 µM. 1% of 2,300 active. AID 602387;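 active = activation of at least 30% at 10 µM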;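 note: DNMT1 catalytic domain with a HinP1I cleavage step and a FAM/dabcyl DNA beacon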
Each line names hits and unclear results; the compound was inactive in the other large screens (follow-up assays come after a bar, where shown); ! = a repeat was not active.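 Rule for the calls, unless noted: active = inhibition of at least 30% at 20 µM; inactive = the rest.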

N/C(=N\OC(=O)Nc1ccccc1)c1ncc([N+](=O)[O-])s1	none
CCOc1ccc(/C=N/n2c(COc3ccccc3)n[nH]c2=S)cc1OC	none
CCN(CC)S(=O)(=O)c1ccc(/C=C/C(=O)OCC(=O)NCc2ccco2)cc1	Scp1 inh 71, DNMT1 inh 64 (no result: UBC9 SUMO inh) | Scp1 confirm 79 | MG interference inactive | Scp1 DSF inactive | DNMT1 inh conf inactive | DNMT1 interf inactive
O=C(CSc1nnc(COc2ccccc2Cl)o1)NC(=O)NCc1ccco1	Scp1 inh 75.7, DNMT1 inh 71.9 | Scp1 confirm 44.1 | MG interference inactive | Scp1 DSF inactive | DNMT1 inh conf inactive | DNMT1 interf inactive
O=C1Nc2ccccc2SC(c2ccccc2)C1O (stereo not drawn)	Scp1 inh 74.3, DNMT1 inh 99.3 | Scp1 confirm 63.5 | MG interference inactive | Scp1 DSF 6.6 | DNMT1 inh conf inactive | DNMT1 interf inactive
Cc1c(C(=O)N2C[C@@H](C)O[C@@H](C)C2)oc2c(F)cccc12	none
Cc1cc(C=O)c(C)n1-c1cc(C(=O)O)cc(C(=O)O)c1	Scp1 inh 55, DNMT1 inh 89 | Scp1 confirm 52 | MG interference inactive | Scp1 DSF inactive | DNMT1 inh conf inactive | DNMT1 interf inactive
Cc1ccccc1Nc1nnc(SCC(=O)NC(=O)NCc2ccco2)s1	Scp1 inh 84.0, DNMT1 inh 90.4 | Scp1 confirm 61.3 | MG interference inactive | Scp1 DSF inactive | DNMT1 inh conf inactive | DNMT1 interf inactive
COc1cccc(-n2c(SCC(=O)N3CCc4ccccc43)nnc2-c2c[nH]c3ccccc23)c1	none
O=C(Nc1ccc2c(c1)OCO2)c1cc2ncc(Br)cn2n1	Scp1 inh 57, DNMT1 inh 59 | Scp1 confirm 66 | MG interference inactive | Scp1 DSF inactive | DNMT1 inh conf inactive | DNMT1 interf inactive
C/C=C/C=C/C(=O)[C@@H]1[C@@H]([C@]2(C)OC(=O)C(C)=C2O)[C@H]2/C(=C(O)/C=C/C=C/C)C(=O)[C@]1(C)C(=O)C2(C)O (stereo partly drawn)	Scp1 inh 71.8, DNMT1 inh 84.9 | Scp1 confirm 51.3 | MG interference inactive | Scp1 DSF 11.1 | DNMT1 interf DR inactive | DNMT1 inh conf 61.3 | DNMT1 interf inactive
CCOC(=O)c1ccc(NC(=O)CSc2nc(C)cc(=O)[nH]2)cc1	Scp1 inh 71, DNMT1 inh 88 | Scp1 confirm 58 | MG interference inactive | Scp1 DSF 11 | DNMT1 inh conf inactive | DNMT1 interf inactive
Cc1nn(-c2ccc(F)cc2)c(Cl)c1/C=N/NC(=O)c1cccc(S(=O)(=O)N2CCCC2)c1	Scp1 inh 50.3, DNMT1 inh 74.7 | Scp1 confirm 35.4 | MG interference inactive | Scp1 DSF inactive | DNMT1 inh conf inactive | DNMT1 interf inactive
CCN(C(=O)CSc1cc(C)c2ccccc2n1)c1c(N)n(Cc2ccccc2)c(=O)[nH]c1=O	none
COC(=O)c1c(C)n(-c2ccc(C)cc2)c2ccc(O)cc12	none
COc1ccccc1OCCOc1ccc(/C=C2/C(=N)N3OC(C)=CC3=NC2=O)cc1OC	Scp1 inh 97, DNMT1 inh 88 | Scp1 confirm 68 | MG interference inactive | Scp1 DSF inactive | DNMT1 inh conf inactive | DNMT1 interf inactive
CCOc1cc(/C=N/Nc2ccccc2Cl)ccc1OCC(=O)O	Scp1 inh 54.1, DNMT1 inh 57.7 | Scp1 confirm inactive | MG interference inactive | DNMT1 inh conf inactive | DNMT1 interf inactive
COc1cccc(C(=O)Nc2ccc3c(c2)C(=O)c2ccccc2C3=O)c1	STEP inh 60, Scp1 inh 75, DNMT1 inh 74 | Scp1 confirm 64 | MG interference inactive | Scp1 DSF 5.4 | DNMT1 inh conf inactive | DNMT1 interf inactive
CN(CC(=O)NC(=O)NCc1ccco1)Cc1nc2ccccc2c(=O)[nH]1	Scp1 inh 86, DNMT1 inh 70 | Scp1 confirm 73 | MG interference inactive | Scp1 DSF inactive | DNMT1 inh conf inactive | DNMT1 interf inactive
Cc1nccc2oc(=O)c(NC(=O)c3ccc(Cl)cc3)cc12	none
Cc1cccc(C(=O)N=c2c(C#N)cc3c(=O)n4cccc(C)c4nc3n2Cc2ccco2)c1	Scp1 inh 85!, DNMT1 inh 51!, SUMO1 PPI mod 51! | Scp1 confirm 46 | MG interference inactive | Scp1 DSF 15 | DNMT1 inh conf inactive | DNMT1 interf inactive
NS(=O)(=O)c1ccc(CCNC(=O)CCS(=O)(=O)c2ccc(Br)cc2)cc1	Scp1 inh 95.6, DNMT1 inh 86.5, SUMO1 PPI mod 74.7 | Scp1 confirm 66.0 | MG interference inactive | Scp1 DSF inactive | DNMT1 inh conf inactive | DNMT1 interf inactive
O=C(N/N=C/c1cccn1-c1cccc(C(=O)O)c1)Nc1ccccc1	Scp1 inh 64.2, DNMT1 inh 85.1 | Scp1 confirm 49.7 | MG interference inactive | Scp1 DSF 7.0 | DNMT1 inh conf inactive | DNMT1 interf inactive
CC1(C)CC(NCCN2CCN(C3=CC(=C(C#N)C#N)CC(C)(C)C3)CC2)=CC(=C(C#N)C#N)C1	none
CC(C)Oc1ccc(CNS(=O)(=O)c2csc(C(N)=O)c2)cc1	none | Scp1 confirm inactive | MG interference inactive
